# Results from ChEMBL document CHEMBL1124640, “Synthesis and biological evaluation of certain C-4 substituted pyrazolo[3,4-b]pyridine nucleosides” (1989).
# Activity calls are given as the source filed them. No cut-off for these calls is given here.
# What was measured:
# [1] = system: Vero; experiment: Antiviral activity against Para Flu 3 virus in Vero cells; IA= Inactive; format: functional, cell-based; conditions: Chlorocebus sabaeus
# [2] = system: Human adenovirus 2; experiment: Antiviral activity against adeno 2 virus in HeLa cells.; format: functional, organism-based
# [3] = system: Lymphoblastoid cell; experiment: Ability to inhibit de novo purine nucleotide biosynthesis at a concentration of 100 uM; format: functional; conditions: Homo sapiens
# Procedure, shortened: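 De novo purine nucleotide synthesis was measured as [14C]formate incorporation in cultured human lymphoblast cells, with compound at 100 μM. Results are given as percent inhibition.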
# [4] = system: Visna-maedi virus; experiment: Antiviral activity against Visna virus in SCP cells.; format: functional, organism-based
# [5] = Cytotoxicity against human B-lymphoblastic cell line WI-L2; format: functional; conditions: WIL2, read-out: ID50 (the source's name)
# [6] = system: Semliki Forest virus; experiment: Antiviral activity against semliki forest virus in Vero cells.; format: functional, organism-based
# [7] = system: L1210; experiment: Cytotoxicity against murine leukemic cell line L1210; format: functional; conditions: Mus musculus, read-out: ID50 (the source's name)
# [8] = system: HeLa; experiment: Antiviral activity against rhino 1-A virus in HeLa cells; IA= Inactive; format: functional, cell-based; conditions: Homo sapiens
# [9] = system: Human alphaherpesvirus 2; experiment: Antiviral activity against herpes 2 virus in Vero cells.; format: functional, organism-based; conditions: herpes simplex virus type2
# [10] = system: Vero; experiment: Antiviral activity against semliki forest virus in Vero cells; format: functional, cell-based; conditions: Chlorocebus sabaeus
# [11] = system: HeLa; experiment: Antiviral activity against rhino 1-A virus in HeLa cells; format: functional, Homo sapiens
Compound,Activity [1],Activity [2],inhibition at 100 µM [3],Activity [4],IC50 [5],Activity [6],IC50 [7],Activity [8],Activity [9],Activity [10],Virus rating [11]
OC[C@H]1OC(n2ncc3c(Cl)ccnc32)[C@H](O)[C@@H]1O (stereo partly specified),inactive,inactive,94%,inactive,18 µM,inactive,20 µM,inactive,inactive,,
COc1ccnc2c1cnn2C1O[C@H](CO)[C@@H](O)[C@@H]1O (stereo partly specified),,inactive,,inactive,,inactive,,,inactive,,
Nc1ccnc2c1cnn2C1O[C@H](CO)[C@@H](O)[C@H]1O (stereo partly specified),inactive,inactive,36%,inactive,,,,inactive,inactive,inactive,
[N-]=[N+]=Nc1ccnc2c1cnn2C1O[C@H](CO)[C@@H](O)[C@H]1O (stereo partly specified),inactive,inactive,46%,inactive,,inactive,,inactive,inactive,,
OC[C@H]1OC(n2ncc3c(Cl)ccnc32)[C@@H](O)[C@@H]1O (stereo partly specified),,inactive,,inactive,,inactive,,,inactive,,
OC[C@H]1OC(n2ncc3c(O)ccnc32)[C@@H](O)[C@@H]1O (stereo partly specified),,inactive,,inactive,,inactive,,,inactive,,
OC[C@H]1OC(n2ncc3cccnc32)[C@@H](O)[C@@H]1O (stereo partly specified),,inactive,,inactive,,inactive,,,inactive,,
OC[C@H]1O[C@@H](n2ncc3cccnc32)C[C@@H]1O,,inactive,,inactive,,inactive,,,inactive,,
OC[C@H]1OC(n2ncc3cccnc32)[C@H](O)[C@@H]1O (stereo partly specified),,inactive,,inactive,,inactive,,,inactive,,
COc1ccnc2c1cnn2C1O[C@H](CO)[C@@H](O)[C@H]1O (stereo partly specified),,inactive,,inactive,,inactive,,,inactive,,
Nc1ccnc2c1cnn2[C@H]1C[C@H](O)[C@@H](CO)O1,,inactive,,inactive,,inactive,,,inactive,,
O=C1CC=Nc2c1cnn2C1O[C@H](CO)[C@@H](O)[C@H]1O (stereo partly specified),,,80%,,20 µM,,> 100 µM,,,,0.6
O=C1CC=Nc2c1cnn2[C@H]1C[C@H](O)[C@@H](CO)O1,,inactive,,inactive,,inactive,,,inactive,,
Nc1ccnc2c1cnn2C1O[C@H](CO)[C@@H](O)[C@@H]1O (stereo partly specified),inactive,inactive,,inactive,,inactive,,inactive,inactive,,
OC[C@H]1OC(n2ncc3c(OCc4ccccc4)ccnc32)[C@H](O)[C@@H]1O (stereo partly specified),,inactive,,inactive,,inactive,,,inactive,,
COc1ccnc2c1cnn2[C@H]1C[C@H](O)[C@@H](CO)O1,,inactive,,inactive,,inactive,,,inactive,,
OC[C@H]1O[C@@H](n2ncc3c(Cl)ccnc32)C[C@@H]1O,,inactive,,inactive,,inactive,,,inactive,,
